In paper PMC3625046 (Bioorganic & medicinal chemistry letters, 2013):
pIC50: −log10 of the molar value.

What was measured:
[1] = tested on: human foreskin fibroblasts; assay: Toxicity to human foreskin fibroblasts; assay type: cell-based
[2] = tested on: T. gondii (Pru strain expressing firefly luciferase); assay: T. gondii murine infection model; assay type: in vivo, mice
Procedure, shortened: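 Mice infected intraperitoneally with 2x10⁴ Pru-strain T. gondii tachyzoites expressing firefly luciferase. Animals imaged daily by bioluminescence after intraperitoneal luciferin (3mg). Parasite burden in treated mice compared with a DMSO control group on day 6 post-infection. Three separate replicate experiments, analysed singly and pooled; ANOVA with group and run as factors.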

[3] = tested on: P. falciparum strain D6 (CDC/Sierra Leone); assay: SYBR Green assay, P. falciparum strain D6; assay type: cell-based, Plasmodium falciparum; settings: chloroquine sensitive D6 strain
[4] = tested on: P. falciparum strain TM91C235 (WRAIR, Thailand; chloroquine resistant); assay: SYBR Green assay, P. falciparum strain C235; assay type: cell-based, Plasmodium falciparum
[5] = target: T1, Toxoplasma gondii enoyl reductase (TgENR) (Toxoplasma gondii, UniProt Q6UCJ9); assay: TgENR enzyme assay; assay type: biochemical; settings: read-out: Inhibition (%) at 1 µM
T1 sequence (Q6UCJ9 28-417): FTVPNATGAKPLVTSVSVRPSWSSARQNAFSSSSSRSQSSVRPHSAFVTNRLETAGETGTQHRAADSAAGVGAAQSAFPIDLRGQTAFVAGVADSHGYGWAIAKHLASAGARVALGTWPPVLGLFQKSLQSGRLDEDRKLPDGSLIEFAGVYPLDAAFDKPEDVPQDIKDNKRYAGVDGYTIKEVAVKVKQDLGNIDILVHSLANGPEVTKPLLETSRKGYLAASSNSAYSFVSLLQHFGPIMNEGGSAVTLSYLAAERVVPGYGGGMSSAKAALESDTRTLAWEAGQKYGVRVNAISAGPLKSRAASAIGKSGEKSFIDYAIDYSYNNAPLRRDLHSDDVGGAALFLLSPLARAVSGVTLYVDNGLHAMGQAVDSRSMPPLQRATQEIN

[6] = tested on: Toxoplasma gondii; settings: read-out: IC50, growth of T. gondii parasites; cited from earlier work

Structure (SMILES) | Toxicity [1] [µM] | further results
Oc1cc(Cl)ccc1Oc1ccc2ccccc2c1 [Compound 2] | >10 | –
Oc1cc(Cl)ccc1Oc1ccc(C(F)(F)F)cc1Cl [Compound 3] | >10 | –
CN1CCN(c2ccc(Oc3ccc(Cl)cc3O)cc2)CC1 [Compound 5a] | >10 | –
Oc1cc(Cl)ccc1Oc1ccc(N2CCOCC2)cc1 [Compound 5b] | >10 | –
CC(=O)N1CCN(c2ccc(Oc3ccc(Cl)cc3O)cc2)CC1 [Compound 5c] | >10 | efficacy at lower dose ([2]; 50mg/kg): not effective; toxicity in infected mice ([2]; 75mg/kg, by the seventh day after infection): toxic; solubility of higher dose ([2]; 100mg/kg): not completely soluble; activity against P. falciparum D6 [3]: inactive; activity against P. falciparum C235 [4]: inactive
CN1CCN(Cc2ccc(Oc3ccc(Cl)cc3O)cc2)CC1 [Compound 5d] | >10 | –
O=S(=O)(c1ccc(Oc2ccc(Cl)cc2O)cc1)N1CCCC1 [Compound 7a] | >10 | –
O=S(=O)(c1ccc(Oc2ccc(Cl)cc2O)cc1)N1CCCCC1 [Compound 7b] | >10 | –
Cn1cc(C(=O)Nc2ccc(Cl)cc2O)c(C(F)(F)F)n1 [Compound 10] | >10 | –
CNC(=O)c1ccc(Oc2ccc(Cl)cc2O)o1 [Compound 14a] | >10 | –
Cc1cc(NC(=O)c2ccc(Oc3ccc(Cl)cc3O)o2)no1 [Compound 14b] | >10 | –
CC(=O)N1CCN(C(=O)c2ccc(Oc3ccc(Cl)cc3O)o2)CC1 [Compound 14c] | >10 | –
O=C(O)c1ccc(Oc2ccc(Cl)cc2O)s1 [Compound 16] | >10 | –
CC(C)(C)OC(=O)N1CCN(C(=O)c2ccc(Oc3ccc(Cl)cc3O)s2)CC1 [Compound 17b] | >10 | –
O=C(c1ccc(Oc2ccc(Cl)cc2O)s1)N1CCNCC1 [Compound 17c] | >10 | –
CC(=O)N1CCN(Cc2ccc(Oc3ccc(Cl)cc3O)s2)CC1 [Compound 18] | >10 | –
Oc1cc(Cl)ccc1Oc1ccc2ncccc2c1 [Compound 19] | >10 | –
Oc1cc(Cl)ccc1Oc1ccc(Cl)cc1Cl [Triclosan] | >10 | inhibition at 1 µM [5]: 98%; pIC50 [6]: ~6.70
